HSP90 inh = HSP90 inhibitors, primary screen, cell lysate, luminescence; Heat shock protein HSP 90 (rabbit reticulocyte lysate; luciferase refolding); inhibition, % at 5.6 µM; AID 1789, 2009; 0.91% of 290,000 active; Rabbit reticulocyte lysate, luciferase refolding luminescence, 3 h;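 active means inhibition above the screen-wide mean plus 3 SD, computed separately per campaign, cut at about 16% in these data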;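 further: 0% = DMSO wells and 100% = 60 µM geldanamycin wells; inhibitors lower the luminescence because luciferase stays unfolded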
HSF-1 act = HSF-1 activators, primary screen, NIH3T3-HGL cells, MG132 stress, luminescence, single point; activation, % at 9 µM; 1.7% of 300,000 active; NIH3T3-HGL HSF-1 luciferase reporter, 8 h; 100% = twice DMSO control signal;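 active means mean replicate activation of at least 50% with a set share of replicates each reaching 50%; inconclusive means only one of those two conditions met; inactive means mean below 50% and too few replicates reaching it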;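 further: 0% = median of the neutral control wells and 100% = twice that signal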
HSF1 inhib = HSF1 inhibitors in luciferase reporter cells, primary screen, cell-based, NIH3T3, luminescence; NIH3T3-HGL HSE-luciferase, MG132-induced, luminescence 8 h; hits give low values; activity change, negative = inhibition, % at 7.5 µM (by protocol); 0.77% of 300,000 active; AID 2098, 2009;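 active means more than half of replicate wells show activity change below -50%, luminescence cut by over half; inconclusive means some wells, but at most half, below -50%; inactive means no replicate well below -50%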;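 further: luciferase reports HSF-1 transcriptional activity via heat shock element; 0% = median of DMSO wells and -100% = zero luminescence signal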
NS3 helicase inh = inhibitors of HCV NS3 helicase, primary screen, biochemical, Cy5 molecular beacon fluorescence; Hepatitis C virus NS3 helicase; NS3 helicase DNA unwinding; inhibition, % at 10.9 µM; 0.56% of 290,000 active;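 active means inhibition above the mean of all tested compounds plus 3 SD, set per campaign, cut at about 35% in these data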;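 further: 0% = DMSO wells and 100% = thioflavine S control wells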
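System: Hepatitis C virus NS3 helicase domain fragment enzyme | Reagent: Annealed dual-labelled DNA beacon duplex, ATP-started | Compound dosing: 10.9 µM single point, 0.8% DMSO | Incubation: 1 h reaction at 25 °C, ATP-initiated | Technique: Cy5 fluorescence | Evaluation: Percent inhibition from t60/t0 fluorescence ratio | Benchmarks: Low DMSO, high thioflavine S at 110 µM | Replication: Singlicate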
Hep lipid drop = inhibitors of hepatocyte lipid droplet formation, primary screen, imaging, high-throughput imaging, BODIPY stain. 0.4% of 240,000 active. inhibition, % at 6.5 µM. AML12 mouse hepatocytes, oleate lipid droplets;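 active means lipid droplet intensity inhibited by at least 50%, with more than 500 cells counted; inconclusive means wells with under 300 cells, treated as cytotoxic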
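Material – mouse AML12 hepatocyte cell line, fixed after treatment · Compound dosing – one dose, 6.5 µM compound · Times – compound with oleate, overnight · Measured by – Image-based BODIPY and DAPI two-channel analysis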
HSP90 inh confirm = HSP90 inhibitors, confirmation, cell lysate, luminescence; inhibition, % at 5.9 µM; shares compounds with HSP90 inh; rabbit reticulocyte lysate, luciferase refolding luminescence, 3 h; 64% of 2,300 active; in the data active means inhibition above about 18%;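 further: 0% = vehicle wells and 100% = reference inhibitor wells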
FLuc counter = firefly luciferase inhibitors, HSP90 counter-screen, confirmation, artefact control for HSP90 inhibitor project, biochemical, luminescence, triplicate | shares compounds with HSP90 inh | inhibition, % at 5.9 µM | 48% of 2,300 active | purified native firefly luciferase;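 active means inhibition above the mean inhibition of all tested sample wells plus 3 SD, cut at about 10% in these data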;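 further: 0% = DMSO with luciferase and 100% = wells lacking luciferase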
Target sequence (P08659 whole entry, looked up): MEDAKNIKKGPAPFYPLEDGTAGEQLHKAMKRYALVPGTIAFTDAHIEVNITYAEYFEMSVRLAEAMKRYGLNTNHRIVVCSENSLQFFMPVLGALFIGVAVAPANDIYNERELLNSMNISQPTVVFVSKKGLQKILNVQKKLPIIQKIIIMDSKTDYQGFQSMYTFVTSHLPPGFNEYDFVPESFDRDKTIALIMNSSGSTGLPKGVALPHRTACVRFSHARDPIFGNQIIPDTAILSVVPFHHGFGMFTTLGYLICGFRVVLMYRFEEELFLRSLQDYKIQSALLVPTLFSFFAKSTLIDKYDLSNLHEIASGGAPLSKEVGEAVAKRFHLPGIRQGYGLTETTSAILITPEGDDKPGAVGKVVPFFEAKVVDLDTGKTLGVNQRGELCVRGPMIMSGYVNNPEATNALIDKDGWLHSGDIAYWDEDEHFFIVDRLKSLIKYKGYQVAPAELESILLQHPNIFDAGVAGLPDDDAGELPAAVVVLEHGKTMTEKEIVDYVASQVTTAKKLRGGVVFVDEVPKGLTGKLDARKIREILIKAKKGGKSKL
Starred values were filed as active, the others as inactive; ? = inconclusive; · = not tested or not shown. This is a sample that favours compounds with a hit; in the whole collection about 3.8% have one here.

SMILES | HSP90 inh | HSF-1 act | HSF1 inhib | NS3 helicase inh | Hep lipid drop | HSP90 inh confirm | FLuc counter
CCOc1ccc(-c2nc(CN3CCCC(C(=O)N4CCOCC4)C3)c(C)o2)cc1 (centres undefined) | 18.5* | -45.6 | -30.0 | 5.0 | -1.5 | 24.4* | -2.8
O=C1CN(C(=O)COc2ccc(Cl)cc2Cl)c2ccccc2N1 | 1.4 | 41.7 | 28.5 | 6.2 | -6.6 | · | ·
COc1ccc(N2C(=O)c3ccccc3NC23CCCC3)cc1 | 19.4* | 45.1 | 28.8 | 0.2 | -6.2 | 2.2 | -5.8
Cc1ccc2nc(Cl)c(/C=N/Nc3ccc(C(=O)O)cc3)cc2c1 | 28.8* | 17.3 | 16.7 | 21.3 | -0.4 | 17.9* | -10.2
CCN(CC)c1ccc2cc(NC(=O)CCC(=O)O)c(=O)oc2c1 | 32.6* | 19.6 | 2.0 | -2.3 | -1.6 | 36.0* | -31.5
CC(=O)N(C1=C(N2CCOCC2)C(=O)c2ccccc2C1=O)c1ccc(C(=O)O)cc1 | 24.3* | -7.1 | 0.3 | 10.2 | -1.2 | 6.2 | 0.5
O=C(NCCC(=O)N1CCc2ccccc21)c1ccco1 | -5.2 | 16.8 | 9.0 | 2.9 | 19.0 | · | ·
Nc1cc2nn(-c3ccccc3)nc2cc1Cl | 42.6* | 41.1 | -3.2 | 20.1 | 29.2 | 18.1* | -8.2
CCOc1ccc(OCc2ccc(C(=O)N3CCCC3)o2)cc1 | 30.4* | 0.8 | 9.3 | -5.8 | 0.6 | 19.3* | -29.9
CC(=O)c1cccc(Nc2nc(-c3sc(N)nc3C)cs2)c1 | 52.3* | -3.5 | 0.5 | 28.5 | -0.6 | 1.0 | -10.4
O=C(CNS(=O)(=O)c1ccc(Br)s1)NCc1ccccc1 | 17.2* | 68.9* | 29.3 | -1.2 | 3.5 | -2.7 | -4.7
COc1ccc(-c2cc3c(=O)n(CC(=O)NCCCN4CCN(Cc5ccccc5)CC4)ncn3n2)cc1 | 25.6* | -18.5 | -18.8 | -48.5 | -29.5 | 51.0* | 34.7*
Cc1nn(CC(=O)NCCCc2ccccc2)c(=O)c2cc3occc3n12 | -1.6 | 1.8 | 3.4 | 1.8 | -1.5 | · | ·
Cc1ccc(Nc2c(-c3ccccn3)nc3cccc(C)n23)cc1 | -0.8 | -33.2 | -14.5 | -42.9 | -1.8 | · | ·
COc1ccc(/C=C/C(=O)c2ccc(Cl)s2)cc1O | -3.5 | -25.5 | -4.6 | -10.3 | · | · | ·
C=CCN=C(NC#N)SC | 4.9 | 4.6 | 8.1 | 13.1 | 12.5 | · | ·
O=C(NCCc1ccccc1)c1ccc2c(c1)OCO2 | 75.6* | -4.7 | -17.9 | 2.2 | -3.9 | 83.2* | 78.1*
O=C1CC(c2ccc3c(c2)OCCO3)Oc2ccc([N+](=O)[O-])cc21 (centres undefined) | 54.6* | -53.0 | -46.8 | -6.0 | -20.5 | 65.8* | 63.8*
O=C(CSc1nnc(-c2ccco2)c(-c2ccco2)n1)Nc1ccccc1 | -1.1 | -6.1 | 4.4 | 24.5 | · | · | ·
CCCCN(C)C(=O)c1cc2cc3ccc(OC)cc3nc2s1 | 29.9* | 33.8 | 5.7 | -13.6 | · | 39.2* | 26.5*
O=C(Nc1nc2ccccc2[nH]1)c1cccc(F)c1 | 26.2* | 41.6 | 10.8 | -2.1 | 13.8 | 29.8* | 11.8*
O=C1N=c2ccccc2=C1c1[nH]c(=S)[nH]c1O | 2.9 | 35.7 | 3.3 | 14.8 | 1.3 | · | ·
O=C(CSc1ncn(-c2ccccc2)n1)N1CCN(c2ccccc2)CC1 | 34.8* | 7.7 | -0.5 | 0.4 | 5.0 | -5.9 | -5.6
CCOC(=O)/C(C#N)=C/c1c(Oc2cc(C)cc(C)c2)nc2ccccn2c1=O | 5.7 | 30.8 | 3.7 | 24.0 | -5.7 | · | ·
Cc1cc(C)nc(/N=C(\N)N(Cc2ccccc2)Cc2ccccc2)n1 | 0.0 | -12.6 | -3.3 | -2.4 | -1.6 | · | ·
SMILES | HSP90 inh | HSF-1 act | HSF1 inhib | NS3 helicase inh | Hep lipid drop | HSP90 inh confirm | FLuc counter
Cc1nc2ccccn2c1C(=O)NN | 1.0 | 0.9 | -3.3 | -4.5 | -3.8 | · | ·
CC(=O)C1=C(C)OC(N)=C(C#N)C1c1cccc2ccccc12 (centres undefined) | -2.5 | 5.2 | 9.3 | 10.1 | -11.5 | · | ·
O=c1oc2ccc(Cl)cc2nc1/C=C(\O)c1cccs1 | 62.7* | 52.1* | 19.0 | 14.5 | -8.2 | 78.6* | -10.9
CC1CCN(c2nc3ccc(C(=O)O)cc3s2)CC1 | 96.7* | -84.8 | -83.1* | 0.2 | · | 100.3* | 92.5*
O=C(NCC1CCCO1)c1ccc(NS(=O)(=O)c2ccccc2)cc1 (centres undefined) | -3.1 | · | · | -7.0 | -3.3 | · | ·
COc1cccc(-c2cc(C(=O)N3CCOCC3)no2)c1 | 18.5* | 60.9* | 22.9 | 4.8 | -0.4 | 18.6* | -4.1
Cc1cc(Br)ccc1-n1[nH]c(C)c(C=Nc2cccc3nsnc23)c1=O | 2.0 | 7.8 | 4.9 | 6.8 | 12.6 | · | ·
COc1ccc2c(c1OC)C(=O)N1C2SC(C)(C)[C@H]1C(=O)NCC(C)C (some centres undefined) | 0.1 | 8.8 | -7.3 | -3.0 | · | · | ·
Cc1ccc(NC(=O)N2C3CCCC2CC(NC(=O)C2CC2)C3)cc1 (centres undefined) | -1.8 | 3.1 | 0.0 | 4.1 | 8.3 | · | ·
Cc1occc1C(=O)N/N=C/c1ccc(N(C)C)cc1 | 19.5* | ? | 36.7 | -0.4 | 9.0 | 59.7* | 49.8*
Cc1nc2ccc(NC(=O)c3cccs3)cc2s1 | -0.6 | 25.3 | 10.6 | 1.5 | 2.1 | · | ·
COC(=O)c1c(-c2cc(C)ccc2C)csc1NC(=O)C1CC=CCC1C(=O)O (centres undefined) | 0.0 | 3.4 | -4.9 | 28.1 | -5.1 | · | ·
Clc1ccc(Cn2c(/C=C/c3ccco3)nc3ccccc32)cc1 | -1.1 | 37.9 | 4.4 | 23.1 | 3.5 | · | ·
CCOC(=O)/C(C#N)=C/c1c(Oc2cccc(C)c2)nc2ccccn2c1=O | 29.4* | -13.6 | 1.6 | -20.4 | -2.1 | -5.1 | -7.3
COc1ccc(C(=O)C2CCCN(C(=O)c3cccc(N4CCCC4=O)c3)C2)cc1OC (centres undefined) | 6.0 | ? | 14.6 | -9.3 | -0.6 | · | ·
Cc1ccc(OCc2nc(-c3ccccn3)no2)c(Br)c1 | 40.4* | 26.0 | 9.4 | -4.8 | · | 65.3* | 61.5*
Cc1ccc(/C=C2\SC(=S)N(CCCC(=O)Nc3ccccn3)C2=O)cc1 | 33.5* | -70.6 | -66.6* | 6.6 | · | 38.5* | -17.7
COc1cccc2cc(-c3csc(NC(=O)CCC(=O)NCCCN4CCC(C)CC4)n3)c(=O)oc12 | 27.3* | 40.7 | 28.2 | -8.1 | 1.3 | 2.5 | -15.2
CC1(c2ccccc2)NC(=O)N(N)C1=O (centres undefined) | 1.2 | 3.2 | 2.4 | -0.3 | -28.1 | · | ·
CC(C)(C)C(=O)Cn1ncc(N2CCCC2)c(Br)c1=O | -1.4 | 21.4 | 11.8 | -1.0 | · | · | ·

Screens deposited in PubChem BioAssay by several laboratories.
